Measured values pooled from the literature.
Protocols differ between the studies behind these lines.
Target: Serine/threonine-protein kinase Sgk3 (SGK3, Homo sapiens, UniProt Q96BR1)
One construct used (Q96BR1 1-496): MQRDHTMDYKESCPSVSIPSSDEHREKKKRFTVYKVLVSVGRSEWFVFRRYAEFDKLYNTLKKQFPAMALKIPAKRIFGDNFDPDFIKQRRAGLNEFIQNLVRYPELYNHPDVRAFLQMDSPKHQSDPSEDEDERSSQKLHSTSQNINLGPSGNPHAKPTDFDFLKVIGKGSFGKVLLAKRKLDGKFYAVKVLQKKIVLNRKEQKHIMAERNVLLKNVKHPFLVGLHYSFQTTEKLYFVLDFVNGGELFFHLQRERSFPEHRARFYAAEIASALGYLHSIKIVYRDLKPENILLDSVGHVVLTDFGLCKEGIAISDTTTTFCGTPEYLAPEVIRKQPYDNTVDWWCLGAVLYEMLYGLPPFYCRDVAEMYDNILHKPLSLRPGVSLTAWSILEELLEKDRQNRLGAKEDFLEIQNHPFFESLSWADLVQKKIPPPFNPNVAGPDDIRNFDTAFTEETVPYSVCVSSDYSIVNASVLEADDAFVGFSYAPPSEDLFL

Cc1ccc(Nc2nccc(N(C)c3ccc4c(C)n(C)nc4c3)n2)cc1S(N)(=O)=O  inhibition (enzyme activity; inhibitor; 0.3 µM): 10%
Cc1nc(C2CCN(C(=O)c3ccc(OC(F)(F)F)cc3N)CC2)c2ncc(N3CCN(C)CC3)cc2n1  remaining binding (cell-free assay; competition with immobilised ligand; 1 µM): 93%
COc1cccc2c(NCc3ccccc3)nc(-n3c(N)nc4ccccc43)nc12  inhibition (target engagement in cells; inhibitor; chemoproteomics; 20 mM): -7.6%
CCN(CC)c1ccc(C2=NNC(=O)CC2C)cc1[N+](=O)[O-] (stereo not drawn)  remaining activity (enzyme activity; inhibitor; 10 µM): 114%
CCOc1cc(-c2nncn2C)ccc1Nc1ncc2cc(C)nc(NCC(C)(C)C)c2n1  inhibition (enzyme activity; inhibitor; FRET; 1 µM): < 15%
CO[C@@H](C)c1c(Nc2ccc([C@H](N(C)C(=O)C3CCS(=O)(=O)CC3)C(F)(F)F)cc2)cnc2cc(Cl)nn12  remaining binding (cell-free assay; competition with immobilised ligand; 1 µM): 100%
Cc1cc(NC(=O)c2cccc3cc(-c4cccc5[nH]nc(N)c45)ccc23)ccc1F  activity vs control (enzyme activity; inhibitor; 0.1 µM): 106%
Cc1ccc(NC(=O)c2ccc(C)c(C(F)(F)F)c2)cc1C#Cc1nn(C2CCC(O)CC2)c2ncnc(N)c12 (stereo not drawn)  remaining signal (cell-free assay; 10 µM): 98%
CCS(=O)(=O)c1cc2cc(C[C@@](O)(CC(C)(C)c3ccc(F)cc3C(N)=O)C(F)(F)F)[nH]c2cn1  remaining binding (cell-free assay; competition with immobilised ligand; 1 µM): 79%
C[C@@H]1CCN(C(=O)CC#N)C[C@@H]1N(C)c1ncnc2[nH]ccc12  remaining signal (cell-free assay; inhibitor; 0.5 µM): 98.1%
Cc1sc(C(=O)NC2COC2)cc1-n1cc(NC(=O)Nc2c(F)cccc2Cl)cn1  remaining activity (enzyme activity; inhibitor; 10 µM): 90.1%
O=C1NC(=O)c2cc(Nc3ccc(F)cc3)c(Nc3ccc(F)cc3)cc21  remaining signal (cell-free assay; 0.5 µM): 102%
CN1CC(Oc2cnc(C#N)cc2-c2ccn3nc(NC(=O)C4CC4)cc3c2)C1  inhibition (enzyme activity; inhibitor; 1 µM): -3%
CCN(CC)CCNC(=O)c1c(C)[nH]c(/C=C2\C(=O)Nc3ccc(F)cc32)c1C  remaining signal (cell-free assay; 0.5 µM): 101%
CNC(=O)c1cc(Oc2ccc(NC(=O)Nc3ccc(Cl)c(C(F)(F)F)c3)cc2)ccn1  inhibition (enzyme activity; inhibitor; 10 µM): 11%
CS(=O)(=O)CCNCc1ccc(-c2ccc3ncnc(Nc4ccc(OCc5cccc(F)c5)c(Cl)c4)c3c2)o1  remaining signal (cell-free assay; 0.5 µM): 102%
CO[C@H]1CC[C@H](CNc2ccc(S(=O)(=O)NC(=O)c3ccc(N4CCN(CC5=C(c6ccc(Cl)cc6)CC(C)(C)CC5)CC4)cc3Oc3cnc4[nH]ccc4c3)cc2[N+](=O)[O-])CC1  remaining binding (cell-free assay; competition with immobilised ligand; 1 µM): 99%
COc1cc2ncnc(Nc3ccc(Oc4ccccc4)c(C)c3C)c2cc1OC  inhibition (enzyme activity; inhibitor; 1 µM): -5%
Cn1nc(C(=O)NCc2ccc(C(=O)O)cc2)cc1-c1ccc2[nH]ccc2c1  remaining binding (cell-free assay; competition with immobilised ligand; 0.1 µM): 96%
c1ccc(CNc2nc(N3CCOc4ccccc43)nc3c2CCCC3)cc1  inhibition (target engagement in cells; inhibitor; chemoproteomics; 20 mM): -9%
O=C1CCc2cc(Nc3cc(OC4CCOCC4)c([N+](=O)[O-])cc3Cl)ccc2N1  remaining binding (cell-free assay; competition with immobilised ligand; 1 µM): 100%
O=C(Nc1cnn(-c2csc(C(=O)NC3COC3)c2)c1)Nc1c(F)cccc1Cl  remaining activity (enzyme activity; inhibitor; 5 µM): 95.3%
CNC(=O)c1ccc(Nc2ncc(C(F)(F)F)c(NCc3nccnc3N(C)S(C)(=O)=O)n2)cc1  remaining binding (cell-free assay; competition with immobilised ligand; 0.1 µM): 85%
CCCOc1ccc(OC)c(F)c1C(=O)c1ccc(C(=O)N[C@@H]2CNC[C@H]2NC(=O)c2ccc3[nH]ncc3c2)cc1  remaining activity (enzyme activity; inhibitor; 10 µM): 23%
